Screening data: PubChem, several laboratories
Sampled rows, rich in hits. Any-hit rate of the full collection: about 3.9%.
Rad51 HR inh: Rad51 (human) homologous recombination inhibition; 200,000 tested, 0.085% active; hRad51 DNA strand exchange, fluorescence dequenching; inhibition, % at 10 µM;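 active = inhibition above 40% at the single screening dose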;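 also: 0% = DMSO control wells and 100% = blanks with heterologous ssDNA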
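material = hRad51 filaments on single-stranded DNA | timing = filaments 15 min 37 °C, then compound 30 min | signal = FRET fluorescence dequenching, excitation 485 nm, emission 520 nm | benchmarks = control wells and blank wells on each plate | evaluation = percent inhibition relative to plate controls and blanks | compound = 10 µM final, single point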
FLuc inhib CS: inhibits firefly luciferase, flagging false hits in luciferase inhibition screens; ATPLite firefly luciferase biochemical luminescence, 10 min; 200,000 tested, 1.5% active; P08659; inhibition, % at 10 µM; AID 1006;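 active = inhibition above about 50% when tested at 10 µM, limit read from the data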
Target sequence (P08659 whole entry, looked up): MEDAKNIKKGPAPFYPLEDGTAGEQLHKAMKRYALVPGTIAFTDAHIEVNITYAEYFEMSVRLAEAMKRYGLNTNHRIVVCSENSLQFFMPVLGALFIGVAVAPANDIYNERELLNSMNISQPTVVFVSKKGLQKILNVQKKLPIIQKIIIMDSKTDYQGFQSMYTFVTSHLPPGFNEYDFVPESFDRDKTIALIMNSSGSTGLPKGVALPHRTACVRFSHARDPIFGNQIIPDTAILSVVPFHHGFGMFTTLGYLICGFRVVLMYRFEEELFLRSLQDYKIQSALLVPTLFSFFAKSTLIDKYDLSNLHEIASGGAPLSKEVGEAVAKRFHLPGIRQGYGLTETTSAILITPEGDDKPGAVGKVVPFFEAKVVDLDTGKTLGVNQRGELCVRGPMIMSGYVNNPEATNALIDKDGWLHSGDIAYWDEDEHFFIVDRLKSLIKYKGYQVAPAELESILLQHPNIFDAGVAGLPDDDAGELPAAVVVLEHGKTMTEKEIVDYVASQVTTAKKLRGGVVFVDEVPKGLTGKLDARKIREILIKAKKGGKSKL
STAT1 activator: STAT1 signaling activation. 200,000 tested, 2.6% active. NIH 3T3 STAT1-luciferase reporter, IFN-gamma, luminescence; 100% = IFN-gamma alone, no compound. activation (% of control), % at 5.5 µM. AID 932;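 active = activation above the screen-wide mean activation plus 3 SD, cut at about 130% in these data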;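 also: raw ratio to IFN-gamma control signal so 100% means no change and 0% no light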
NF-kB expr up: NF-kB expression increase, human neuronal cells | 190,000 tested, 1.6% active | NF-kB reporter expression; stronger effect = higher value | fold change at 12.5 µM; in the data active = fold change above about 3.3
FLuc stim CS: affects firefly luciferase, flagging false hits in luciferase stimulation screens | 200,000 tested, under 10 active | AID 1027 | ATPlite luciferase biochemical, luminescence, 10 min; 0 = ATP-free wells, 1 = DMSO control | activation factor at 10 µM;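 active = luciferase activation factor, scaled between plate controls, of at least 2 with compound at 10 µM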
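System: Luciferase/luciferin detection reagent, cell-free biochemical luciferase assay | Medium: PBS buffer for ATP | Dosing: Test compounds dosed from 2 mM stocks in 100% DMSO | Timing: 10 min at ambient temperature | Signal: Luminescence measurement of luciferase light output | Evaluation: Luciferase activation, seen as luminescence increase over controls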
APP 5'UTR act: activates APP 5'UTR luciferase reporter | SH-SY5Y APP 5'UTR luciferase reporter, luminescence; zero percent = DMSO vehicle wells | activation, % at 2 µM | 190,000 tested, 1% active | AID 1276;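 active = activation above a set limit, based on mean plus 3 SD of controls, cut at about 140% in these data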
STAT1 activ conf: STAT1 activation, confirmation assay. shares compounds with STAT1 activator. NIH 3T3 STAT1-luciferase reporter, IFN-gamma potentiation, luminescence; 100% = IFN-gamma EC80 alone, no compound. activation (% of control), % at 5.7 µM. 1,200 tested, 97% active. AID 1262;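 active = activation above a set limit carried over from the earlier primary STAT1 screen, cut at about 140% in these data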;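 also: simple ratio to median IFN-gamma plus DMSO wells so 0% means no light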
NFkB act STAT1ct: NF-kappaB activation in STAT1 activator counter-screen; activation (% of control), % at 5.7 µM; shares compounds with STAT1 activator; HEK293T NF-kB luciferase reporter, TNF-alpha stimulated, luminescence; 100% = TNF-alpha with vehicle only; AID 1306; 1,200 tested, 43% active;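 active = activation above the mean of solvent-only control wells plus 3 SD, set per campaign, cut at about 130% in these data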;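 also: TNF-alpha given at a submaximal dose yielding about 80% of full reporter signal; values are well signal over median control so 100% means no change and 0% no light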
STAT3 act STAT1c: activates human STAT3, counter-screen to STAT1 activators. shares compounds with STAT1 activator. U3A cells STAT3-luciferase reporter, IL-6, luminescence; cells lack STAT1; 100 = IL-6 alone, no compound effect. activation (% of control), % at 5.7 µM. 1,200 tested, 46% active;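 active = activation above the solvent-only control well mean plus 3 SD, set per plate batch, cut at about 110% in these data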;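 also: 0% = no luminescence and 100% = median IL-6 plus DMSO wells; higher means more STAT3 reporter activation so hits are non-selective activators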
* hit, by the source's call; i = inactive; . = no result shown.

SMILES	Rad51 HR inh	FLuc inhib CS	STAT1 activator	NF-kB expr up	FLuc stim CS	APP 5'UTR act	STAT1 activ conf	NFkB act STAT1ct	STAT3 act STAT1c
COc1ncccc1-c1nnn(-c2ccc(Cl)c(Cl)c2)n1	-2	9	158*	4*	0.9	106	164*	132	101
N#C/C(=C\c1cccnc1)c1nc2c(s1)CCCC2	3	31	165*	4.2*	0.7	147*	185*	133	102
Cc1ccc(NC(=O)Nc2ccc3c(c2)nc(C)n3C)cc1C	.	40	171*	4.8*	0.6	121	194*	137*	103
CCn1cc(/C=N/NS(=O)(=O)c2ccc(C)cc2)c(C)n1	.	-6	100	1	1.1	-1	.	.	.
COc1ccc(C2=CC(=O)C=CC2=O)cc1	-5	.	.	.	.	-48	.	.	.
COc1ccc2c(n1)Sc1nc3ccccc3nc1N2	i	.	.	.	.	.	.	.	.
CC(=O)c1c(C)[nH]c(C(=O)OCC(=O)Nc2sc3c(c2C#N)CCC(C)C3)c1C (stereo not drawn)	-1	.	.	.	.	.	.	.	.
COc1cccc2cc(C(=O)N3CCCCC3C)c(=O)oc12 (stereo not drawn)	0	-2	100	0.97	1	-7	.	.	.
COc1ccc(NC(=O)/C(Cl)=C(/Cl)S(=O)(=O)Cc2ccccc2)cn1	-4	0	170*	0.27	1	-77	160*	90	116*
CCN1CCN(CC(=O)Nc2cc(C(F)(F)F)ccc2OCCOC)CC1	14	.	.	.	.	.	.	.	.
CC(=O)N1N=C(c2ccc(C)cc2)CC1c1ccco1 (stereo not drawn)	-66	-2	113	1.8	1	31	.	.	.
CCC(C)(C)NC(=S)Nc1ccc(-c2nc3ccc(C)cc3s2)cc1	-7	32	177*	2.5	0.7	173*	200*	130	107
Cc1cccc(NC(=S)N2CCN(c3ccc(F)cc3)CC2)c1	0	-8	91	0.89	1.1	0	.	.	.
COc1ccc(/C(N)=N/OC(=O)c2cccs2)cc1OC	7	24	159*	1.9	0.8	66	140*	118	104
COc1ccc(Nc2nccc3c2nnn3C)cc1	4	17	154*	2.6	0.8	137*	167*	124	97
CCOC(=O)/C(C#N)=C/c1cc(C)n(-c2ccccc2)c1C	4	76*	165*	1.2	0.2	153*	255*	115	105
CC1CN(c2ccc(S(=O)(=O)N3CCCC3)cn2)CC(C)O1 (stereo not drawn)	20	.	.	.	.	.	.	.	.
O=C(/C=C/NNC(=O)c1ccccc1)c1ccc(Br)cc1	-5	7	109	1.6	0.9	25	.	.	.
Nc1n[nH]c(C2CC2)c1N=Nc1ccc(Cl)c(Cl)c1	-13	.	.	.	.	.	.	.	.
COc1cccc(-c2noc(-c3ccoc3C)n2)c1	.	35	160*	2.9	0.6	109	192*	134*	111*
CN(C)c1ccc(C(=O)/C=C/c2ccco2)cc1	-5	91*	168*	5.6*	0.1	204*	178*	120	122*
COc1ccc(N/C=C2/Sc3ccccc3NC2=O)cc1	4	23	166*	1.8	0.8	104	170*	112	107
COc1ccc(S(=O)(=O)n2ccc(-c3cnc(-c4ccccc4)s3)n2)cc1	-1	-3	114	1.6	1	44	.	.	.
O=C(N/C(=C/c1ccccc1)C(=O)N1CCOCC1)c1ccc([N+](=O)[O-])cc1	.	-3	100	0.91	1	8	.	.	.
Cc1ccc2nc(-c3ccc(NC(=O)CN(c4ccccc4C)S(C)(=O)=O)cc3)sc2c1	10	37	153*	3.9*	0.6	195*	218*	130	109
SMILES	Rad51 HR inh	FLuc inhib CS	STAT1 activator	NF-kB expr up	FLuc stim CS	APP 5'UTR act	STAT1 activ conf	NFkB act STAT1ct	STAT3 act STAT1c
Cc1ccc(OCC(=O)N2CCc3ccccc32)cc1	5	78*	155*	2.6	0.2	156*	192*	134*	105
COc1ccc(NC(=O)CSC2=NCCN2)cc1	.	-5	121	1.4	1.1	-6	.	.	.
Nc1nc(N2CCN(C(=O)c3ccco3)CC2)nc2ccc(Br)cc12	-7	3	180*	1.4	1	219*	195*	141*	118*
COc1ccc(/C=C/C(=O)c2ccc(O)cc2)cc1COc1ccc(F)cc1	5	-1	97	1.2	1	3	.	.	.
CC1CCc2nc(/C(C#N)=C/c3cccnc3)sc2C1 (stereo not drawn)	-2	44	220*	2.1	0.6	168*	286*	146*	113*
CN(C)c1ccc(/C=N/N=C/c2ccccc2O)cc1	7	37	156*	3.6*	0.6	165*	208*	87	75
COc1ccc(-c2csc(Nc3ccccc3)n2)cc1	-8	24	180*	5.4*	0.8	195*	232*	152*	110
CC1Cc2ccccc2N1C(=O)/C=C/c1cccc(F)c1 (stereo not drawn)	-3	33	158*	6.3*	0.7	189*	202*	141*	106
CC1Cn2c(nc(=O)c3c2NCN(CCc2ccccc2)C3)S1 (stereo not drawn)	0	-2	94	1.3	1	-5	.	.	.
O=P(O)(CN1CCCCCC1)CN1CCCCCC1	-4	-1	153*	0.98	1	-3	114	119	109
O=C(Nc1nccs1)c1ccc(-c2ccc([N+](=O)[O-])cc2)o1	-53	21	151*	1.7	0.8	103	183*	130	96
COc1ccc(-c2cn3cc(C)ccc3n2)cc1Br	.	94*	175*	6.8*	0.1	164*	236*	103	86
